DNA FID counter: compounds displacing fluorescent DNA intercalator, primary screen, artefact control for HCV NS3 helicase inhibitor project, biochemical, FID fluorescence | DNA fluorescent intercalator displacement | 0.17% of 290,000 active | inhibition, % at 7.9 µM | AID 1845, 2009; in the data active means inhibition above about 37%;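 further: 0% = vehicle and 100% = reference compound; higher means more ethidium bromide displaced from hairpin DNA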
PLC-gamma1 inh: PLC-gamma1 enzyme inhibitors, primary screen, biochemical, fluorescence, purified enzyme; 0.84% of 370,000 active; AID 720700, 2013; inhibition, % at 12.2 µM; 1-phosphatidylinositol 4,5-bisphosphate phosphodiesterase gamma-1 (Homo sapiens), P19174; fluorogenic substrate; in the data active means inhibition above about 9.5%
DDE Tn7 FP inh: inhibitors of Tn7 peptide binding to fibrin DD(E), primary screen, biochemical, fluorescence polarization, human fibrin, Tn7 probe; inhibition, % at 8.3 µM; AID 720508, 2013; FP displacement of FITC-Tn7 peptide from fibrin DD(E); 0% = median of compound wells per plate; 0.13% of 370,000 active;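 active means inhibition above the mean of compounds falling within the control limits plus 3 SD of them, cut at about 14% in these data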;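 further: 0% = plate median of compound wells and 100% = 10 µM Aha-Tn7 peptide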
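Assay system: Human fibrin DD(E) protein | Medium: Tris buffer with calcium and detergent, pH 7.8 | Reagent: 0.1 µM fluorescent Tn7 | Compound dosing: Single point at 8.3 µM | Times: 10 min preincubation, 3 h with tracer, room temperature | Detection: Fluorescence polarization of the labelled Tn7 tracer | Controls: Aha-Tn7 high control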
Tn6 DDE FP: inhibitors of Tn6 peptide binding to fibrin DD(E), primary screen, biochemical, fluorescence polarization, human fibrin, Tn6 probe. Fibrin DD(E) TRITC-Tn6 fluorescence polarization displacement. inhibition, % at 8.3 µM. 0.21% of 370,000 active. AID 720509, 2013;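 active means inhibition above a per-campaign cutoff: mean of compounds within control limits plus 3 SD, cut at about 15% in these data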;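 further: 0% = median of all compound wells on the plate and 100% = blocking peptide control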
PLC-beta3 inh: human PLC-beta3 inhibitors, primary screen, biochemical, fluorescence; 1-phosphatidylinositol 4,5-bisphosphate phosphodiesterase beta-3 (Homo sapiens), Q01970; Purified PLC-beta3, fluorogenic substrate; inhibition, % at 12.2 µM; 0.18% of 370,000 active; AID 720704, 2013;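 further: 0% = median of compound wells on plate and 100% = full blocker control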
PLCgamma1 ctr: PLC-gamma1 enzyme inhibitors, counter-screen for PLC-beta3 inhibitor project, biochemical, fluorescence; shares compounds with PLC-gamma1 inh; purified PLC-gamma1, fluorogenic substrate; inhibition, % at 12.3 µM; 3.1% of 3,300 active; AID 743258, 2014; in the data active means inhibition above about 9.5%
PLCbeta3 conf: PLC-beta3 inhibitor confirmation, biochemical, fluorescence, purified enzyme | fluorogenic substrate fluorescence | inhibition, % at 12.3 µM | 1% of 3,300 active | AID 743261, 2014 | shares compounds with PLC-gamma1 inh
* marks the source's active call; other numbers are inactive results; · = no result given. Rows were chosen to be rich in hits. Some 1.4% of all compounds tested hit in one or more screens of this group. Unless noted, no stated cut-off is given here; in the data, active means inhibition above about 11%; inactive means the rest.

SMILES | DNA FID counter | PLC-gamma1 inh | DDE Tn7 FP inh | Tn6 DDE FP | PLC-beta3 inh | PLCgamma1 ctr | PLCbeta3 conf
COc1cc(OC)cc(C(=O)NCCN2C(=O)S/C(=C\c3cccs3)C2=O)c1 | -10 | 2 | -7 | -6 | -4 | · | ·
CCc1ccc(NC(=O)Cc2ccc(NC3=NC4CS(=O)(=O)CC4S3)cc2)cc1 (configuration not stated) | -12 | 2 | 4 | -5 | 1 | · | ·
CC(=O)C1=C(C)OC2(O)c3ccccc3C(=O)C12O (configuration not stated) | -3 | 5 | 0 | -6 | -7 | · | ·
Cc1c(CCOC(=O)C23CC4CC(CC(C)(C4)C2)C3)sc[n+]1CC(=O)c1ccccc1 | 8 | 12* | -6 | -1 | 2 | 1 | 1
Cc1ccc(SC[C@H](C)CN2CC[C@H](C)CCC2=O)cc1 | -42 | 0 | 6 | 1 | 0 | · | ·
O=C(COC(=O)c1ccc2c(c1)OCO2)NCc1ccc2c(c1)OCO2 | -7 | 5 | -6 | -1 | -2 | · | ·
CC(CCN1CCC(C(O)(c2ccccc2)c2ccccc2)CC1)Oc1cc(F)cc(C#N)c1 (configuration not stated) | · | 12* | 2 | 2 | 4 | 8 | 3
O=C1N2CCSC2=NC1(NS(=O)(=O)c1ccccc1)C(F)(F)F (configuration not stated) | -6 | 10* | 3 | 6 | 5 | 2 | 2
O=c1[nH]c(C2CCN(S(=O)(=O)c3ccccc3)CC2)nc2c1nnn2Cc1ccc2c(c1)OCCO2 | -36 | 10* | -1 | -1 | -3 | -3 | -1
CCn1c(CNc2ccc(F)cc2)nnc1SCC(=O)Nc1ccccc1OC | -23 | 11* | 0 | 9 | 5 | -7 | -2
COc1ccc(/C=N/NC(=O)C(=O)N2CCN(c3ccccc3OC)CC2)cc1 | -25 | 12* | -1 | -6 | -1 | -5 | -2
O=C(NN1C(=O)CSC1=S)C(=O)NN1C(=O)CSC1=S | 8 | 44* | 7 | -5 | -6 | 71* | -5
Cc1nn(-c2ccccc2)c(C)c1NC(=O)c1cccs1 | -2 | 12* | -7 | 6 | 2 | -6 | -3
CCOc1ccc(Cl)cc1S(=O)(=O)N1CCN(c2ccc(C)c(C)c2)CC1 | -1 | 10* | -2 | -2 | 2 | -8 | -3
O=C(Nc1ccccc1)C1CC(=O)N(Cc2ccccc2)C1 (configuration not stated) | -13 | 1 | 1 | 0 | -3 | · | ·
Cc1cccc(Oc2cc(NC(=O)Cn3cnc([N+](=O)[O-])n3)cc([N+](=O)[O-])c2)c1 | 26 | 11* | 8 | -15 | 5 | 5 | 2
C/C(=N\NC(=O)CSc1nnc(C)s1)c1ccc(O)cc1 | -5 | 9.9* | -11 | -3 | 10 | 0 | -2
CC(C)c1ccc(NC(=O)Cc2ccc(NC3=NC4CS(=O)(=O)CC4S3)cc2)cc1 (configuration not stated) | -20 | 11* | -6 | 2 | 4 | -4 | -3
COc1cc(/C=N/N2CCOCC2)ccc1OCc1ccccc1 | 5 | 1 | -5 | -2 | 0 | · | ·
CN1C(=O)C(O)(CC(=O)/C=C/c2ccco2)c2ccccc21 (configuration not stated) | -5 | 2 | -10 | 2 | 14* | -4 | -2
COC(C/C=C/[C@H](O)[C@@H](C)OCc1ccccc1)OC | · | 1 | 1 | 6 | 0 | · | ·
Cc1ccccc1-c1cc2c(nn1)-c1ccccc1C2=O | 5 | 9 | 3 | -6 | 12* | 2 | 1
CCOC(=O)N1CCN(C(=O)CN(c2cccc(C)c2)S(=O)(=O)c2ccc(C)cc2)CC1 | -35 | 20* | -8 | -4 | 2 | -15 | -1
O=C(COC(=O)c1ccc(S(=O)(=O)NCc2ccco2)cc1)Nc1ccccc1 | · | 1 | -11 | -2 | -1 | · | ·
C/C=C/C(=O)OCC(=O)Nc1cc([N+](=O)[O-])ccc1Cl | 0 | 6 | 2 | -7 | 7 | · | ·
SMILES | DNA FID counter | PLC-gamma1 inh | DDE Tn7 FP inh | Tn6 DDE FP | PLC-beta3 inh | PLCgamma1 ctr | PLCbeta3 conf
O=C(O)COCC(=O)Nc1ccc2c(c1)CCC2 | 4 | 6 | 7 | 1 | 7 | · | ·
Nc1ccc2c(c1)C(=O)C(=O)c1ccccc1-2 | 10 | 53* | 2 | 5 | 2 | 51* | 9
C[C@H](CO)N1C[C@H](C)[C@H](CN(C)C(=O)CCC(F)(F)F)OCc2cnnn2CCCC1=O | · | 1 | -4 | -4 | 1 | · | ·
O=C(NC(=S)Nc1ccc([N+](=O)[O-])cc1)c1ccco1 | · | 13* | 3 | 1 | 5 | -3 | 0
S=C(NCC1CCCO1)N1CCN(c2nc(-c3ccc(Cl)cc3)cs2)CC1 (configuration not stated) | -6 | 2 | -2 | -1 | -9 | · | ·
O=C(NCc1ccc(F)cc1)Nc1nnc([C@@H]2C[C@H](O)[C@@H](CO)O2)s1 | · | -2 | 9 | -2 | 1 | · | ·
CC(=O)NCC(=O)OCN1C(=O)c2ccccc2C1=O | 9 | 10* | -4 | -6 | 6 | -5 | 0
Nc1ncnc(Nc2ccc(F)cc2)n1 | 0 | 3 | -4 | 8 | 0 | · | ·
CC1(C(=O)NS(=O)(=O)c2cccs2)CCN1C(=O)c1cccc(F)c1 (configuration not stated) | · | -1 | 3 | 5 | 14* | -1 | -1
Cc1ccc(Cn2ccsc2=NC(=O)CCl)cc1 | -10 | 6 | -2 | 0 | 4 | · | ·
O=C(Nc1ccc(Cl)cc1)c1ccc(CN2CCc3ccccc3C2)cc1 | 13 | 13* | 0 | -1 | -5 | 0 | 1
CCn1c(COc2ccccc2)nc2ccccc21 | -13 | -1 | 0 | 0 | -1 | · | ·

Screening results as filed in PubChem BioAssay.
